Experimental data as given in ChEMBL document CHEMBL4765235, “Discovery of N-[Bis(4-methoxyphenyl)methyl]-4-hydroxy-2-(pyridazin-3-yl)pyrimidine-5-carboxamide (MK-8617), an Orally Active Pan-Inhibitor of Hypoxia-Inducible Factor Prolyl Hydroxylase 1-3 (HIF PHD1-3) for the Treatment of Anemia” (J Med Chem, 2016).
Active and inactive are the calls of the source. The calls are words filed in the database; no cut-off is given here.

Key:
[1] = Cmax in Sprague-Dawley rat at 15 mg/kg, po administered as single dose measured at 6 hrs; format: ADME, organism-based; parameters: route oral, time 6 hrs, dose 15 mg/kg; conditions: in vivo
[2] = Oral bioavailability in rat at 2 mg/kg; format: ADME, organism-based; conditions: in vivo
Mus musculus = organism: Mus musculus; conditions: C57BL/6, dose 5-15 mg/kg, time 2.0 day
Cytochrome P450 2D6 = Cytochrome P450 2D6 (Homo sapiens, UniProt P10635); assay: Inhibition of CYP2D6 (unknown origin); format: ADME
Cytochrome P450 2D6, sequence (P10635 whole entry): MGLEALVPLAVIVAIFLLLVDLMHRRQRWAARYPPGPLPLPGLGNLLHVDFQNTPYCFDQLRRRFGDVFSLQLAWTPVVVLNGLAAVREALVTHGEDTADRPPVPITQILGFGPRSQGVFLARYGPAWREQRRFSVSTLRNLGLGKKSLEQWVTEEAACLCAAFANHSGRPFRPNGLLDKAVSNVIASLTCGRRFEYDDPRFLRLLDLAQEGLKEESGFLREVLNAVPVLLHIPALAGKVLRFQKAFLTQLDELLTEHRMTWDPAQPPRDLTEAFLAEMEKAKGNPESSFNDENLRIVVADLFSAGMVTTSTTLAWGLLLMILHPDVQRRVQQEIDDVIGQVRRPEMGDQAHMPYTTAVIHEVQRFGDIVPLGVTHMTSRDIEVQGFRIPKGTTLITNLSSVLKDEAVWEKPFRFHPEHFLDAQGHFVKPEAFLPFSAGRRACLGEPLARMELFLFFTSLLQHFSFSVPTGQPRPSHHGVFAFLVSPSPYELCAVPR

Rattus norvegicus [3] = organism: Rattus norvegicus; conditions: Sprague-Dawley, dose 5-15 mg/kg
[4] = Drug recovery in fasted bile-duct cannulated Sprague-Dawley rat urine at 5 mg/kg, po using [3H]-labeled compound measured after 48 hrs; format: ADME, organism-based; conditions: in vivo
[5] = target: Voltage-gated inwardly rectifying potassium channel KCNH2 (Homo sapiens, UniProt Q12809); assay: Inhibition of human ERG
Voltage-gated inwardly rectifying potassium channel KCNH2, sequence (Q12809 whole entry): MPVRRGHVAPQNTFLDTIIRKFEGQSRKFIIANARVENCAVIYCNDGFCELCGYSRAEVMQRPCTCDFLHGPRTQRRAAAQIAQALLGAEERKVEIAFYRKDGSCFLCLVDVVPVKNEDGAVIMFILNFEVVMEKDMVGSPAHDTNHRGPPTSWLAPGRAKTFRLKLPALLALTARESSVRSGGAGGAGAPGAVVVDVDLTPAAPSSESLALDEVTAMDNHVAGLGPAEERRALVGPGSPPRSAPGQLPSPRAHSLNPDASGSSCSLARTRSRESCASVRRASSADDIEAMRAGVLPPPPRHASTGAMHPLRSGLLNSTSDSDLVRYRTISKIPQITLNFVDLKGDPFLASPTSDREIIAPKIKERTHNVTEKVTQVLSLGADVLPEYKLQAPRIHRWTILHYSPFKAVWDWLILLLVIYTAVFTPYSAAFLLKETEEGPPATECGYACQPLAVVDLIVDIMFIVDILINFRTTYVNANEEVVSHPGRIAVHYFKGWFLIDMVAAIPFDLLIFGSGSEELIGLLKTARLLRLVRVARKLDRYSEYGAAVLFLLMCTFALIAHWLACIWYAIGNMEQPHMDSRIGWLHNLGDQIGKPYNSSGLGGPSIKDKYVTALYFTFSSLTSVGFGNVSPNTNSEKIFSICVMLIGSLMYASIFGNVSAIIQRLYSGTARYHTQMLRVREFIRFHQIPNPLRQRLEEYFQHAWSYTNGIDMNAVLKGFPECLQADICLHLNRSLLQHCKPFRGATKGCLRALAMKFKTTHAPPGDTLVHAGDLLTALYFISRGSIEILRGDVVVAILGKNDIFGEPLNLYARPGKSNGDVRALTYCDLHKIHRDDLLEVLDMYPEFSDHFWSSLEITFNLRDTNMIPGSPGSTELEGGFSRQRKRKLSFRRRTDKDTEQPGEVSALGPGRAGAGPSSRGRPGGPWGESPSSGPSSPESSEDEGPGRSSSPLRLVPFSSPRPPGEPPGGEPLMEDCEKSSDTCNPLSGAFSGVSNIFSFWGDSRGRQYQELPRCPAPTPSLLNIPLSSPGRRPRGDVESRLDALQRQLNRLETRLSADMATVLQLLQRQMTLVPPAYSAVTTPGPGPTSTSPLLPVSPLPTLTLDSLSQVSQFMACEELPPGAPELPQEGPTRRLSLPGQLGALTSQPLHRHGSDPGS

[6] = Cmax in rat at 2 mg/kg, po or 1 mg/kg, iv; format: ADME, organism-based; parameters: dose 2 mg/kg; conditions: in vivo
[7] = Oral bioavailability in dog at 1 mg/kg; format: ADME, organism-based, Canis lupus familiaris; conditions: in vivo
How it was run: (§1)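 Dog and rhesus monkey dosed 1 mg/kg po and 0.5 mg/kg iv. The iv vehicle was PEG200:12%HPCD:water (30:12:58 v/v/v); the po vehicle was Imwitor:Tween (1:1 w/w). Clearance was measured in plasma. Protein binding was measured in 100% serum.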

[8] = Drug metabolism in human liver microsomes assessed as O-demethylated metabolite formation; format: ADME, Microsome
Cytochrome P450 2C8 = target: T1, Cytochrome P450 2C8 (Homo sapiens, UniProt P10632); assay: Reversible inhibition of CYP2C8 (unknown origin); format: ADME
T1 sequence (P10632 whole entry): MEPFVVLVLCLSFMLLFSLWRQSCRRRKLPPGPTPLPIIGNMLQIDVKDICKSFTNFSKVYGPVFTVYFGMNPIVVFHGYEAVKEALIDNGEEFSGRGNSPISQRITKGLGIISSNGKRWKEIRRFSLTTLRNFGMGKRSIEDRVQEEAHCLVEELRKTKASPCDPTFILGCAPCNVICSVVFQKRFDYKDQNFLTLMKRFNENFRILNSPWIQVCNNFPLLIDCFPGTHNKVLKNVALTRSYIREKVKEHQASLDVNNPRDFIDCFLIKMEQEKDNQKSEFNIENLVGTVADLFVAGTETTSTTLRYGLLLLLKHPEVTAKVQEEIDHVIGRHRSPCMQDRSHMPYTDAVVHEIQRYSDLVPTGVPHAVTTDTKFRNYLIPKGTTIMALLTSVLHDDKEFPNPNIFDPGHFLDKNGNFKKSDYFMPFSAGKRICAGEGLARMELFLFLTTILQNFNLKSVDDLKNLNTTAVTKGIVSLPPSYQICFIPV

[9] = Half life in C57BL/6J mouse at 1 mg/kg, po or 0.5 mg/kg, iv; format: ADME, organism-based; conditions: in vivo
How it was run: (§2)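 Single-dose PK at 1 mg/kg po and 0.5 mg/kg iv. Mouse clearance is from blood; dog and rhesus clearance is from plasma. Mouse vehicle, both routes: DMSO:PEG400:water (5:40:55, v/v/v). Dog and monkey iv vehicle: PEG200:12%HPCD:water (30:12:58 v/v/v). Dog and monkey po vehicle: Imwitor:Tween (1:1 w/w).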

[10] = Drug recovery in fasted bile-duct cannulated Sprague-Dawley rat feces assessed as metabolically unchanged parent compound by measuring radioactivity at 5 mg/kg, po using [3H]-labeled compound measured after 48 hrs; format: ADME, organism-based; conditions: in vivo
Rattus norvegicus [11] = organism: Rattus norvegicus; conditions: Sprague-Dawley, dose 15.0 mg/kg
[12] = Drug metabolism in rat liver microsomes assessed as O-demethylated metabolite formation; format: ADME, Microsome
Cytochrome P450 1A2 = target: T2, Cytochrome P450 1A2 (Homo sapiens, UniProt P05177); assay: Inhibition of CYP1A2 (unknown origin); format: ADME
T2 sequence (P05177 whole entry): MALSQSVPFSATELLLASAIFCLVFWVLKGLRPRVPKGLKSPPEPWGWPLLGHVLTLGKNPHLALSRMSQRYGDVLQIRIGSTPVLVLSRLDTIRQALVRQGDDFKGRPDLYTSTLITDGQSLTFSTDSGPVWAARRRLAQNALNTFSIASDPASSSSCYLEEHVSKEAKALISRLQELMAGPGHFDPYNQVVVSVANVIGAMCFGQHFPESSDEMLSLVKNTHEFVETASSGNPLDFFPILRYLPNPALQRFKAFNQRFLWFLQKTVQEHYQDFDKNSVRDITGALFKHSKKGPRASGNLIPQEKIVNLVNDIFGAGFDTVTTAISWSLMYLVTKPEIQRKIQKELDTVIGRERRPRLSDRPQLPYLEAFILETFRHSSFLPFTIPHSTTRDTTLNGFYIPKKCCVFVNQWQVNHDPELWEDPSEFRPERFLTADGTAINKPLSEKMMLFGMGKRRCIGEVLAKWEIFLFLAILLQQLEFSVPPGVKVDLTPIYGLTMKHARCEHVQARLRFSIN

[13] = Half life in rat at 2 mg/kg, po or 1 mg/kg, iv; format: ADME, organism-based; conditions: in vivo
[14] = In vivo inhibition of HIF-PHD2 in C57BL/6 mouse assessed as serum erythropoietin level at 100 mg/kg, iv measured after 4 hrs; format: functional
How it was run: (§3)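 Mouse pharmacodynamic EPO assay (MoPED). Compound dosed iv; serum EPO measured 4 hr after dosing and reported in pg/mL. Minimum effective dose is the lowest dose giving EPO elevation.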

[15] = Cmax in C57BL/6J mouse at 1 mg/kg, po or 0.5 mg/kg, iv; format: ADME, organism-based; parameters: dose 1 mg/kg; conditions: in vivo; how it was run: as §2
[16] = Cmax in dog at 1 mg/kg, po or 0.5 mg/kg, iv; format: ADME, organism-based, Canis lupus familiaris; parameters: dose 1 mg/kg; conditions: in vivo; how it was run: as §2
Cytochrome P450 2C9 = Cytochrome P450 2C9 (Homo sapiens, UniProt P11712); assay: Inhibition of CYP2C9 (unknown origin); format: ADME
Cytochrome P450 2C9, sequence (P11712 whole entry): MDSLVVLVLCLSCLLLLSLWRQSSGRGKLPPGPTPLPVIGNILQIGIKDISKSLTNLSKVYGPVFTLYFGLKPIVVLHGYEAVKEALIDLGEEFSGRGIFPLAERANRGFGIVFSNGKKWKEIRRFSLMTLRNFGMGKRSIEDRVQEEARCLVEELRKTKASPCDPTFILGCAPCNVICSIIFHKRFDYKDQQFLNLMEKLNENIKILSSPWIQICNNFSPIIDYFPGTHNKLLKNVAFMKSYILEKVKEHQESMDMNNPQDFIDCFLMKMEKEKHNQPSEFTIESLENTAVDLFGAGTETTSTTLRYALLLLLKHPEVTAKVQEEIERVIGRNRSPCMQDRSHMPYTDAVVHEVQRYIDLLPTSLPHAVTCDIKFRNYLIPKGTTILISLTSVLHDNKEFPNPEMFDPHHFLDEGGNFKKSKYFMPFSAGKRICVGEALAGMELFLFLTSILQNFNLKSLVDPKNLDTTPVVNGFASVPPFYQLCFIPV

[17] = Drug metabolism in fasted bile-duct cannulated Sprague-Dawley rat urine assessed as oxidation of parent compound causing metabolite formation at 5 mg/kg, po using [3H]-labeled compound measured after 48 hrs; format: ADME, organism-based; conditions: in vivo
[18] = Plasma clearance in rhesus monkey at 1 mg/kg, po or 0.5 mg/kg, iv; format: ADME, organism-based, Macaca mulatta; how it was run: as §1
[19] = Drug metabolism in dog liver microsomes assessed as O-demethylated metabolite formation; format: ADME, Canis lupus familiaris, Microsome
[20] = Drug recovery in fasted bile-duct cannulated Sprague-Dawley rat bile at 5 mg/kg, po using [3H]-labeled compound measured after 48 hrs; format: ADME, organism-based; conditions: in vivo
[21] = In vivo inhibition of HIF-PHD2 in C57BL/6 mouse assessed as serum erythropoietin level at 1.5 mg/kg, iv measured after 4 hrs; format: functional; how it was run: as §3
[22] = Drug recovery in fasted bile-duct cannulated Sprague-Dawley rat urine assessed as metabolically unchanged parent compound at 5 mg/kg, po using [3H]-labeled compound measured after 48 hrs; format: ADME, organism-based; conditions: in vivo
[23] = In vivo inhibition of HIF-PHD2 in C57BL/6 mouse assessed as serum erythropoietin level at 15 mg/kg, iv measured after 4 hrs; format: functional; how it was run: as §3
[24] = Plasma clearance in dog at 1 mg/kg, po or 0.5 mg/kg, iv; format: ADME, organism-based, Canis lupus familiaris; how it was run: as §1
[25] = Protein binding in rhesus monkey plasma assessed as unbound fraction at 1 mg/kg, po or 0.5 mg/kg, iv; format: ADME, organism-based, Macaca mulatta; conditions: read-out: PPB

- Cmax [1]: 30 µM
- bioavailability [2]: 36%
- IC50 (Cytochrome P450 2D6): > 60 µM
- Drug recovery [4]: 26%
- Cmax [6]: 11 µM
- bioavailability [7]: 71%
- Drug metabolism [8]: Metabolite_Detected
- IC50 (Cytochrome P450 2C8): 1.6 µM
- half-life [9]: 11 h
- Drug recovery [10]: 90%
- Drug metabolism [12]: Metabolite_Detected
- IC50 (Cytochrome P450 1A2): > 60 µM
- half-life [13]: 9.3 h
- Cmax [15]: 8.4 µM
- Cmax [16]: 18 µM
- IC50 (Cytochrome P450 2C9): > 60 µM
- Drug metabolism [17]: Metabolite_Detected
- clearance [18]: 0.15 mL/min/kg
- Drug metabolism [19]: Metabolite_Detected
- Drug recovery [20]: 12%
- Drug recovery [22]: < 10%
- clearance [24]: 0.07 mL/min/kg
- fraction unbound [25]: 0.005
Compound: COc1ccc(C(NC(=O)c2cnc(-c3cccnn3)nc2O)c2ccc(OC)cc2)cc1
- inhibition (Mus musculus): Active
- inhibition (Rattus norvegicus [3]): Active
- IC50 [5]: > 30 µM
- inhibition (Rattus norvegicus [11]): Active
- Activity [14]: 27000 pg/mL
- Activity [21]: 360 pg/mL
- Activity [23]: 12000 pg/mL
